The results in this text go back to ChEMBL document CHEMBL3286391, “High content screening of diverse compound libraries identifies potent modulators of tubulin dynamics” (ACS Med Chem Lett, 2014).

Activity calls are given as the source filed them. The rule behind the calls is not given here.

Series [1] has as its system U2OS. In words: Growth inhibition of human U2OS cells after 72 hrs by sulforhodamine B assay. Type of series: functional. In outline: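 GI50 in U2OS cells. Mean of at least two independent experiments, each in triplicate.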
(The SRB assay estimates cell density from bound dye.)

Series [2] relates to U2OS. Description: Induction of mitotic arrest in human U2OS cells assessed as mitotic index after 20 hrs by microscopic analysis.
A short description of series [3]: Solubility of the compound at >1 uM. Type of series: physicochemical.
In a further series the target is Tubulin (Homo sapiens) (UniProt P68371+Q9H4B7+P0DPH7+P68366+Q13509+Q71U36+P04350+Q3ZCM7+P07437+P68363+Q9BQE3+Q6PEY2+Q13885+Q9BVA1+Q9BUF5). Description: Binding affinity to tubulin in human U2OS cells assessed as disruption of tubulin network at 100 nM after 20 hrs by DAPI staining-based confocal microscopic analysis. Type of series: cell-based. In outline:
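U2OS cells treated with compound, then stained with DAPI and an α-tubulin antibody. Tubulin network imaged by confocal microscopy.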

The species named for series [4] is Sus scrofa. In words: Inhibition of porcine alpha/beta tubulin polymerization at 10 uM after 1 hr by spectrophotometric analysis. The method in brief: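 Tubulin (3 mg/mL) incubated with compound (10 μM) and GTP at 37 °C for 1 h to monitor polymerization.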
The subject of series [5] is U2OS. In words: Induction of mitotic arrest in human U2OS cells at 50 uM after 72 hrs by microscopic analysis relative to control. Type of series: functional. To be noted: in the assay text read “after 20 hrs” for “after 72 hrs”. The method in brief: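 Primary screen in U2OS cells at a single 50 μM concentration, in triplicate. Cells stained for phospho-histone H3 with Hoechst counterstain and imaged by automated high content microscopy. Percentage of mitotically arrested cells calculated by algorithm.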

In series [6] the test system is U2OS. In words: Induction of mitotic arrest in human U2OS cells assessed as mitotic index after 72 hrs by microscopic analysis. Type of series: functional, cell-based. To be noted: in the assay text read “after 20 hrs” for “after 72 hrs”. In outline: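 Phenotypic high content assay in U2OS osteosarcoma cells. Cells stained for phosphorylated histone H3 (mitotic marker) and Hoechst, imaged on an automated high content microscope. An algorithm scores the percentage of cells arrested in mitosis. MI EC50 is the mean of at least two independent experiments, each in triplicate.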

The species entered for series [7] is Sus scrofa. Description: Displacement of colchicine from porcine alpha/beta tubulin assessed as decrease in colchicine fluorescence intensity at 5 to 20 uM after 1 hr by spectrophotometric analysis relative to control. In outline: (§1)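 Colchicine (3 μM), tubulin (3 μM) and compound incubated 1 h at 37 °C. Colchicine fluorescence intensity read at ex/em 365/435 nm. Nocodazole served as positive control. Mean ± s.e.m. of one experiment run in triplicate.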

For series [8], the species on record is Sus scrofa. Description: Displacement of BODIPY-FL-vinblastine from porcine alpha/beta tubulin at 20 to 60 uM after 20 hrs by fluorescence polarization assay. The method in brief: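 Fluorescence polarization assay with FL-BODIPY-vinblastine tracer (2 μM) and tubulin (2 μM). Unlabeled vinblastine served as positive control. Ex/em 485/520 nm. Mean ± s.e.m. of one experiment run in triplicate.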

A short description of series [9]: Solubility of the compound. Type of series: physicochemical.
Series [10] in a line: Stability of the compound. The format is physicochemical.
For series [11], the species on record is Sus scrofa. In words: Displacement of colchicine from porcine alpha/beta tubulin assessed as decrease in colchicine fluorescence intensity after 1 hr by spectrophotometric analysis. The method in brief: as §1

In the case of `CC(=O)c1ccc(-c2ccc(CC(=O)NCc3ccco3)cc2)cc1`, in the series with U2OS [1], the GI50 – broadly, the concentration that inhibits growth by half – is 24 nM. For the same molecule, the EC50 (in general, the midpoint of the concentration-response curve) in the series with U2OS [2] came to 76 nM. On to `O=C(Cc1ccc2ccccc2c1)NCc1ccco1`, for which, in the series with U2OS [2], the EC50 was 12900 nM.

In the series with U2OS [1], `CC(=O)c1ccc(-c2ccc(CC(=O)NCc3ccccc3)cc2)cc1` came in with a GI50 of 11 nM. Moreover, in series [3], the solubility entry is reported as “Insoluble”. On Tubulin (Homo sapiens), the result was Active. For the same molecule, the EC50 in the series on U2OS [2] is 28 nM. For the molecule `O=C(Cc1ccc(-c2ccccc2)cc1)NCc1ccccn1`, in the series with U2OS [2], the EC50 came out at 9700 nM. Consider `COC(=O)c1ccc(-c2ccc(CC(=O)NCc3ccccc3)cc2)cc1`, for which the GI50 in the series on U2OS [1] was 27 nM. Also, in the series on U2OS [2], the EC50 is 81 nM. Taken in the same sequence, the figures for `O=C(Cc1ccc(-c2ccc3c(c2)OCO3)cc1)NCc1ccco1` were 31 nM and 144 nM. For the molecule `CN(Cc1ccccc1)C(=O)Cc1ccc(-c2ccccc2)cc1`, the EC50 in the series with U2OS [2] came out at 29900 nM.

In the case of `COc1ccc(CNC(=O)Cc2ccc(-c3ccccc3)cc2)cc1`, the EC50 in the series with U2OS [2] turned out to be 1900 nM. In the series with U2OS [1], `COC(=O)c1ccc(-c2ccc(CC(=O)NCc3ccco3)cc2)cc1` registered a concentration for 50% growth inhibition (GI50) of 24 nM. The EC50 with U2OS [2] came out at 73 nM. In the case of `CC(C)CNC(=O)Cc1ccc(-c2ccccc2)cc1`, the EC50 in the series with U2OS [2] was above 40000 nM. The same measure, in the same setting: for `O=C(Cc1ccc(-c2ccccc2)cc1)Nc1ccccc1` the value was above 40000 nM. Same read-out and setting: the figure for `O=C(NCc1ccco1)c1cc2ccccc2o1` is above 40000 nM. In the case of `N#Cc1ccc(-c2ccc(CC(=O)NCc3ccco3)cc2)cc1`, the concentration for 50% growth inhibition (GI50) with U2OS [1] is 111 nM. For the same molecule, the inhibition entry in the series listed under Sus scrofa [4] was “Active”. For the same molecule, the EC50 in the series with U2OS [2] stood at 526 nM. In the series on U2OS [1], `O=C(Cc1ccc(-c2ccc(OC(F)(F)F)cc2)cc1)NCc1ccco1` showed a GI50 of 120 nM. Take `CC(=O)Nc1cccc(-c2ccc(CC(=O)NCc3ccco3)cc2)c1`: the GI50 in the series on U2OS [1] turned out to be 120 nM. Moreover, the EC50 in the series with U2OS [2] was found to be 490 nM. Consider `O=C(Cc1ccc(-c2ccccc2)cc1)NCc1ccncc1`, for which the EC50 with U2OS [2] came out at 16600 nM.

As for `C[C@H](NC(=O)Cc1ccc(-c2ccccc2)cc1)c1ccccc1`, in the series with U2OS [2], the EC50 was above 40000 nM. Molecule `Cc1ccc(-c2ccc(CC(=O)NCc3ccco3)cc2)cc1F` gave a 50% growth inhibitory concentration (GI50) with U2OS [1] of 100 nM. Also, the EC50 in the series with U2OS [2] was found to be 340 nM. Taken in the same sequence, the figures for `COc1c(C)cc(-c2ccc(CC(=O)NCc3ccco3)cc2)cc1C` were 603 nM and 1170 nM.

As to `O=C(Cc1ccc(-c2ccccc2)cc1)NCc1ccccc1`, the EC50 in the series on U2OS [2] was found to be 250 nM. The molecule `O=C(Cc1ccc(-c2ccccc2)cc1)NCc1ccco1` gave an Activity in the series on U2OS [5] of 40%. For the same molecule, in the series with U2OS [6], the inhibition entry is “Dose-dependent effect”. For the same molecule, it took 150 nM to inhibit growth in the series with U2OS [1] by half (GI50). In the series filed under Sus scrofa [4], the inhibition entry is “Active”. Besides, the 50% effective concentration (EC50) in the series on U2OS [2] was determined as 510 nM. Take `O=C(Cc1ccc(-c2ccc(C(=O)O)cc2)cc1)NCc1ccco1`: in the series with U2OS [2], the EC50 is above 20000 nM. Turning to `COC(=O)Nc1nc2cc(C(=O)c3cccs3)ccc2[nH]1` [NOCODAZOLE], the inhibition entry in the series listed under Sus scrofa [4] was “Active”. For the same molecule, the Imax in the series filed under Sus scrofa [7] came out at 85%. Besides, the EC50 in the series on U2OS [2] is 50 nM. `CC(C)CNC(=O)c1ccc(-c2ccc(CC(=O)NCc3ccco3)cc2)cc1`: in the series on U2OS [1], the GI50 stood at 46 nM. For the same molecule, the EC50 in the series on U2OS [2] is 101 nM. Regarding `C[C@@H](NC(=O)Cc1ccc(-c2ccccc2)cc1)c1ccccc1`, the EC50 with U2OS [2] stood at 4830 nM. As for `O=C(NCc1ccco1)c1cnc2ccccc2c1`, in the series on U2OS [2], the EC50 is above 40000 nM. For the molecule `O=C(Cc1ccc(-c2ccccc2)cc1)NCc1cccc(Br)c1`, the inhibition entry in the series filed under Sus scrofa [4] is “inactive”. In the series on U2OS [2], the EC50 was above 40000 nM. As to `CNC(=O)c1ccc(-c2ccc(CC(=O)NCc3ccco3)cc2)cc1`, in the series on U2OS [1], growth was halved (GI50) at 21 nM. For the same molecule, on Tubulin (Homo sapiens), the outcome was Active. Also, the inhibition entry in the series filed under Sus scrofa [4] was “Active”. The inhibition entry in the series listed under Sus scrofa [8] is “inactive”. The solubility result in series [9] is listed as “soluble”. Also, in series [10], the Stability result is “Stable”. Besides, in the series filed under Sus scrofa [11], the inhibition result is “Dose-dependent effect”. The Imax in the series filed under Sus scrofa [7] is 45%. Moreover, the EC50 with U2OS [2] turned out to be 51 nM. For the molecule `O=C(NCc1ccco1)c1ccccc1-c1ccccc1`, the EC50 in the series on U2OS [2] is above 40000 nM. Take `O=C(NCc1ccco1)c1ccc(C(=O)c2ccccc2)cc1`: in the series on U2OS [2], the EC50 was above 40000 nM. The same measure, in the same setting: the figure for `CC(=O)c1ccccc1-c1ccc(CC(=O)NCc2ccco2)cc1` is 12900 nM.

Regarding `O=C(NCc1ccco1)c1ccc(-c2ccccc2)cc1`, in the series on U2OS [2], the EC50 is above 40000 nM.

For the molecule `COc1cc(-c2ccc(CC(=O)NCc3ccco3)cc2)cc(OC)c1OC`, the EC50 with U2OS [2] was above 40000 nM.
